SMILES strings stand for the structures. The source made the active and inactive calls. The calls are words filed in the database; no cut-off is given here.

In one data set the target is T1, Ferroportin (Homo sapiens, UniProt Q9NP59).
T1 sequence (Q9NP59 whole entry): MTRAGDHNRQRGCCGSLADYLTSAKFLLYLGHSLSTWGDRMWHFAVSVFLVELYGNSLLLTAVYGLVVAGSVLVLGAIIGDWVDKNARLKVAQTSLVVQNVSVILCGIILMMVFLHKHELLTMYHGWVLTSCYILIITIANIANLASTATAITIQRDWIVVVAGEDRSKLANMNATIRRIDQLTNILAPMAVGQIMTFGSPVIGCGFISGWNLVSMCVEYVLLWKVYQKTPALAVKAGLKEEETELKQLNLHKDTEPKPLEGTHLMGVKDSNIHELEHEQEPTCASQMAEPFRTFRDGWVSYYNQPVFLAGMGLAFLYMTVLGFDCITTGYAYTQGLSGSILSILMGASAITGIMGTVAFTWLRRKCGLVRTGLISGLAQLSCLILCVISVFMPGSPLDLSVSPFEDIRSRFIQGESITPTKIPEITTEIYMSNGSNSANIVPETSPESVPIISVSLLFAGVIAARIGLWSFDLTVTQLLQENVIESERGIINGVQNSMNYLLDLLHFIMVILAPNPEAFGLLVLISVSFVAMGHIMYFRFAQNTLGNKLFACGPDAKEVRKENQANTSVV
Kind of data set: Induction of human ferroportin degradation expressed in HEK293 cells after 24 hrs by flow cytometry. In kind it is cell-based. The procedure, abridged:
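HEK293:TREX-Fpn-GFP cells (human ferroportin-GFP under a doxycycline-inducible promoter) plated on poly-D-lysine with 20 μM FAC. Fpn induced with 500 ng/mL doxycycline for 24 h, then washed off. Peptide exposure 24 h. Green fluorescence read by flow cytometry, gated against uninduced cells; induced untreated cells are the positive control.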
For orientation: Flow cytometry measures light scatter and fluorescence of single cells or particles in a stream.

Data set [1] deals with Mus musculus. Kind of data set: Induction of human ferroportin degradationin C57BL/6 mouse assessed as decrease in serum iron at 50 to 100 nmol, ip measured after 48 hrs by colorimetric assay. It counts as functional, organism-based. The procedure, abridged:
(§1)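 Mice dosed intraperitoneally with 50 or 100 nmoles peptide in 100 μL PBS; controls received 100 μL PBS. Killed at 6, 24 or 48 h. Serum from cardiac-puncture blood. Iron measured by microplate colorimetric assay on 50 μL serum. Result is % decrease versus mean serum iron of PBS-injected mice.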

For data set [2], the system named is Mus musculus. Put plainly: Induction of human ferroportin degradationin C57BL/6 mouse assessed as decrease in serum iron at 50 to 100 nmol, ip measured after 6 to 24 hrs by colorimetric assay. In kind it is functional, organism-based. The procedure, abridged:
as §1

Data set [3] can be described thus: Stability of the compound in DMSO at room temperature after 30 days by LC/MS/MS analysis. It counts as physicochemical. The conditions noted are these: read-out: Stability. The procedure, abridged: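 Compound kept as a 10 mM DMSO solution at room temperature for 30 days. Remaining intact compound (decomposition or sulfide oxidation) measured by LC/MS/MS.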

Turning to `CCCCCCCCCCCCCCCCNC(=O)CN(CC(N)=O)C(=O)CCCCCNC(=O)[C@H](Cc1ccccc1)NC(=O)[C@H](CCCNC(=N)N)NC(=O)[C@H](CS/C(=C\C(=O)OC(C)(C)C)C(=O)OC(C)(C)C)NC(=O)[C@H](CCCNC(=N)N)NC(=O)C[C@@H]1CCCN1C(=O)[C@@H](NC(=O)[C@H](Cc1cnc[nH]1)NC(=O)[C@@H](NC(=O)CNC(=O)CO)[C@@H](C)O)C(c1ccccc1)c1ccccc1`, the midpoint of the response at Ferroportin, the EC50, lay at 6.3 nM.
`CCCCCCCCCCCCCCCCNC(=O)CN(CC(N)=O)C(=O)CCCCCNC(=O)[C@H](Cc1ccccc1)NC(=O)[C@H](CCCNC(=N)N)NC(=O)[C@H](CS/C(=C\P(=O)(OCC)OCC)P(=O)(OCC)OCC)NC(=O)[C@H](CCCNC(=N)N)NC(=O)C[C@@H]1CCCN1C(=O)[C@@H](NC(=O)[C@H](Cc1cnc[nH]1)NC(=O)[C@@H](NC(=O)CNC(=O)CO)[C@@H](C)O)C(c1ccccc1)c1ccccc1`: in the data set on Mus musculus [1], the outcome was inactive. Moreover, in the data set on Mus musculus [2], the outcome was Active. The EC50 at Ferroportin is 1.1 nM. In addition, the remaining at 720 h in data set [3] turned out to be 99.5%.
`CCCCCCCCCCCCCCCCNC(=O)CN(CC(N)=O)C(=O)CCCCCNC(=O)[C@H](Cc1ccccc1)NC(=O)[C@H](CCCNC(=N)N)NC(=O)[C@H](CS/C(=C\C(N)=O)C(N)=O)NC(=O)[C@H](CCCNC(=N)N)NC(=O)C[C@@H]1CCCN1C(=O)[C@@H](NC(=O)[C@H](Cc1cnc[nH]1)NC(=O)[C@@H](NC(=O)CNC(=O)CO)[C@@H](C)O)C(c1ccccc1)c1ccccc1` registered an EC50 on Ferroportin of 8.4 nM.
In the case of `CCCCCCCCCCCCCCCCNC(=O)CN(CC(N)=O)C(=O)CCCCCNC(=O)[C@H](Cc1ccccc1)NC(=O)[C@H](CCCNC(=N)N)NC(=O)[C@H](CS/C(=C\C(=O)OCC)C(=O)OCC)NC(=O)[C@H](CCCNC(=N)N)NC(=O)C[C@@H]1CCCN1C(=O)[C@@H](NC(=O)[C@H](Cc1cnc[nH]1)NC(=O)[C@@H](NC(=O)CNC(=O)CO)[C@@H](C)O)C(c1ccccc1)c1ccccc1`, on Ferroportin, the 50% effective concentration (EC50) was 10.4 nM.
`CCCCCCCCCCCCCCCCNC(=O)CN(CC(N)=O)C(=O)CCCCCNC(=O)[C@H](Cc1ccccc1)NC(=O)[C@H](CCCNC(=N)N)NC(=O)[C@H](CS/C=C\C(=O)O)NC(=O)[C@H](CCCNC(=N)N)NC(=O)C[C@@H]1CCCN1C(=O)[C@@H](NC(=O)[C@H](Cc1cnc[nH]1)NC(=O)[C@@H](NC(=O)CNC(=O)CO)[C@@H](C)O)C(c1ccccc1)c1ccccc1` returned an EC50 at Ferroportin of 218 nM. Compared with the last compound, the EC50 is about 21-fold higher.
`CCCCCCCCCCCCCCCCNC(=O)CN(CC(N)=O)C(=O)CCCCCNC(=O)[C@H](Cc1ccccc1)NC(=O)[C@H](CCCNC(=N)N)NC(=O)[C@H](CS/C(=C\S(=O)(=O)C(C)(C)C)S(=O)(=O)C(C)(C)C)NC(=O)[C@H](CCCNC(=N)N)NC(=O)C[C@@H]1CCCN1C(=O)[C@@H](NC(=O)[C@H](Cc1cnc[nH]1)NC(=O)[C@@H](NC(=O)CNC(=O)CO)[C@@H](C)O)C(c1ccccc1)c1ccccc1` yielded an EC50 at Ferroportin of 10 nM. Against the preceding compound, the EC50 is about 22-fold lower.
Turning to `CCCCCCCCCCCCCCCCNC(=O)CN(CC(N)=O)C(=O)CCCCCNC(=O)[C@H](Cc1ccccc1)NC(=O)[C@H](CCCNC(=N)N)NC(=O)[C@H](CS/C(=C\C(=O)OC)C(=O)OC)NC(=O)[C@H](CCCNC(=N)N)NC(=O)C[C@@H]1CCCN1C(=O)[C@@H](NC(=O)[C@H](Cc1cnc[nH]1)NC(=O)[C@@H](NC(=O)CNC(=O)CO)[C@@H](C)O)C(c1ccccc1)c1ccccc1`, on Ferroportin, it took 12.6 nM to reach a half-maximal effect (EC50).
Turning to `CCCCCCCCCCCCCCCCNC(=O)CN(CC(N)=O)C(=O)CCCCCNC(=O)[C@H](Cc1ccccc1)NC(=O)[C@H](CCCNC(=N)N)NC(=O)[C@H](CS/C(=C\S(N)(=O)=O)c1ccccc1)NC(=O)[C@H](CCCNC(=N)N)NC(=O)C[C@@H]1CCCN1C(=O)[C@@H](NC(=O)[C@H](Cc1cnc[nH]1)NC(=O)[C@@H](NC(=O)CNC(=O)CO)[C@@H](C)O)C(c1ccccc1)c1ccccc1`, the EC50 at Ferroportin worked out at 34 nM.

A word on the EC50: it is the concentration needed to bring the measured effect to its halfway point. A low value points to a more potent agent.
